HSP90 refold inh: inhibitors of HSP90 luciferase refolding in rabbit reticulocyte lysate; luciferase refolding luminescence, 3 h; inhibition, % at 5.6 µM; actives 0.91% (n = 290,000); AID 1789;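 active = inhibition above the screen-wide mean plus 3 SD, computed separately per campaign, cut at about 16% in these data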;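 also: 0% = DMSO wells and 100% = 60 µM geldanamycin wells; inhibitors lower the luminescence because luciferase stays unfolded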
PPC-1+TRAIL kill: compounds killing PPC-1 cancer cells with TRAIL present (potentiator screen, no TRAIL-free arm) | PPC-1 cells + TRAIL, ATPLite viability luminescence | cell killing (% activity), % at 4 µM or 5 µM | actives 0.41% (n = 220,000);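 active = cell killing above 50% in the first pass at 4 µM, then a duplicate retest at 5 µM averaging 50% or more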;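 also: plate controls were cells with TRAIL plus DMSO for no effect and medium-only wells lacking cells for full effect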
FLuc inh counter: counter-screen for luciferase assay inhibitors: firefly luciferase inhibition; inhibition, % at 10 µM; actives 1.5% (n = 200,000); P08659; ATPLite firefly luciferase biochemical luminescence, 10 min; AID 1006;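 active = inhibition above about 50% when tested at 10 µM, limit read from the data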
Target sequence (P08659 whole entry, looked up): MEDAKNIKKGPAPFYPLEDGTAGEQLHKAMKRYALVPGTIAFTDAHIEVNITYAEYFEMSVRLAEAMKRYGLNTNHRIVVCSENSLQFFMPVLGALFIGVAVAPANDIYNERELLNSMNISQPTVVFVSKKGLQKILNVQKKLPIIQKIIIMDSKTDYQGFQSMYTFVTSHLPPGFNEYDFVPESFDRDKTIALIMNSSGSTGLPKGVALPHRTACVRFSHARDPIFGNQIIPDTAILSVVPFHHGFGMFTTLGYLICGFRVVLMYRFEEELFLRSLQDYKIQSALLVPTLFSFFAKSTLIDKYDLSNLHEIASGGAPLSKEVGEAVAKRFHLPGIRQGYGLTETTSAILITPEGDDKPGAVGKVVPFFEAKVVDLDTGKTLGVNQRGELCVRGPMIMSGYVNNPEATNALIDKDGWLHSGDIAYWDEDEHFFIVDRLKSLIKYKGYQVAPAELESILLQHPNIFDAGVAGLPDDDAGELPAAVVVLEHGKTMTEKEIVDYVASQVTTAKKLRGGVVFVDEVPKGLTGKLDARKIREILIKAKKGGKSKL
FLuc act counter: firefly luciferase counter-screen for stimulation assays; P08659; ATPlite luciferase biochemical, luminescence, 10 min; 0 = ATP-free wells, 1 = DMSO control; activation factor at 10 µM; 200,000 tested, under 10 active; AID 1027;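 active = luciferase activation factor, scaled between plate controls, of at least 2 with compound at 10 µM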
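Material: luciferase plus luciferin reagent, cell-free. Medium: PBS buffer for ATP. Also added: ATP substrate, dispensed from a 10.24 µM working solution in PBS. Doses: test compounds dosed from 2 mM stocks in 100% DMSO. Incubation: 10 min post-reagent at room temperature. Technique: light output (luminescence). Read-out basis: luminescence gain marking luciferase activators.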
TRAIL sens C8: caspase-8 TRAIL sensitization; NB7+C8 cells + TRAIL, ATPlite viability luminescence; inhibition (viability loss, TRAIL sensitization), % at 10 µM; actives 1% (n = 360,000); AID 624354;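 active = compounds causing at least 50% loss of cell viability in the single-dose screen, relative to plate controls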
* hit, by the source's call; nt = no result shown; ! = not active in a repeat. Only some compounds are listed: those with a hit (about 2% of all), similar ones and a draw of the others.

SMILES | HSP90 refold inh | PPC-1+TRAIL kill | FLuc inh counter | FLuc act counter | TRAIL sens C8
O=C(O)c1nc(-c2ccccc2)n(-c2ccccc2)n1 | 0 | 17 | 3 | 1 | -2
O=Nc1c(-c2c(O)[nH]c3cc(Br)ccc23)[nH]c2ccccc12 | -6 | nt | nt | nt | 84*
COCCN1C[C@@H](CO)O[C@@H](n2cnc3c(NC(C)C)ncnc32)C1 | nt | nt | nt | nt | -11
CCOc1cccc(-c2nc3cc(C)ccc3o2)c1 | -2 | -2 | 68* | 0.3 | 14
Nc1nc(Nc2ccccc2)nc2ccccc12 | 11 | 43 | 88* | 0.1 | 60*
O=C(Cc1ccc(Cl)cc1)Nc1cccc(C(=O)Nc2ccccc2C(=O)O)c1 | -2 | nt | nt | nt | -7
Cc1nc(CSc2nnc(C)s2)cs1 | -3 | 87* | -9 | 1.1 | 3
CC(=O)c1cccc(NC(=O)c2cc(-c3cccs3)on2)c1 | 1 | nt | nt | nt | 0
CN(C)S(=O)(=O)c1ccc(C(=O)NCCOc2ccc(F)cc2)cc1 | 1 | 10 | -3 | 1 | -5
COCCn1c(C)cc(C(=O)CSc2nnc3ccccn23)c1C | 50* | 18 | 29 | 0.7 | 16
CCOc1ccc(/C=C2\SC(=S)N(CCC(=O)N(CCO)c3ccccc3)C2=O)cc1 | 7 | nt | nt | nt | 34
CC(=O)NC(C)(c1ccccc1)c1nc(-c2cc(F)cc(F)c2)cs1 (stereo not drawn) | nt | nt | nt | nt | 1
Cc1cc(/C=N\NC(=O)COc2cccc3cccnc23)c(C)n1-c1ccccc1 | 1 | 12 | 71* | 0.3 | 23
CN(C)c1ccc(C=c2c3cc(O)ccc3n3c2cc(-c2ccccc2)[n+]3C)cc1 | nt | nt | nt | nt | 51*
C(/CCc1ccccc1)=N\Nc1nc2ccccc2[nH]1 | 9 | 14 | 84* | 0.2 | 18
COc1ccccc1NC(=O)Nc1nnc(-c2ccco2)s1 | 2 | 9 | -4 | 1 | nt
COc1ccc2cc(-c3cc(C(=O)OCC(=O)NC4CCS(=O)(=O)C4)c4ccccc4n3)ccc2c1 (stereo not drawn) | 12 | 95* | 95* | 0 | 92*
Nn1cnnc1N/N=C/c1cc(Br)cc(Br)c1O | 68* | -9 | -4 | 1 | 0
CCOC(=O)NC(CC(=O)O)c1ccc(OC)c(OC)c1 (stereo not drawn) | -1 | 40 | -5 | 1.1 | -17
Cc1ccc(NC(=S)Nc2cccc3cnccc23)cc1 | 5 | 27 | 4 | 1 | 3
O=C(N/N=C/c1ccc(F)cc1)c1ccccc1 | 4 | 37 | 75* | 0.2 | 32
Cc1ccc(OCc2ccc(C(=O)NN)o2)c([N+](=O)[O-])c1 | 0 | 13 | nt | nt | 5
O=C(COc1ccc(Cl)cc1)Nc1cccc(-c2ccc(N3CCOCC3)nn2)c1 | nt | nt | nt | nt | 59*
O=C(COC(=O)c1cccs1)c1ccccc1 | 1 | -6 | 66* | 0.3 | -3
Cc1ccc(-c2cn3nc(C)c(C)nc3n2)cc1 | 1 | 28 | 75* | 0.2 | 32
SMILES | HSP90 refold inh | PPC-1+TRAIL kill | FLuc inh counter | FLuc act counter | TRAIL sens C8
Cc1ccc(N2CS(=O)(=O)/C(=C/N(C)C)C2=O)cc1 | -1 | 47 | 57* | 0.4 | 25
COc1ccc(-c2cc3cc(OC)c(OC)cc3cn2)cc1 | nt | nt | nt | nt | -1
Cc1ccc(Nc2nc(N)nc(CCl)n2)cc1 | 8 | 48 | nt | nt | 93*
Cc1cc(C)cc(C(=O)NCC(=O)OCC(=O)N2CCCC2)c1 | nt | nt | nt | nt | -5
Nc1nonc1-n1nnc(C(=O)N/N=C/c2ccc(OCc3ccccc3)cc2)c1COc1ccc(F)cc1 | -1 | 4 | nt | nt | 16
CN(C)c1ccc(/C=N\NC(=O)c2csnn2)cc1 | 11 | 35 | 60* | 0.4 | 26
C(#Cc1ccc2c(c1)COc1c3ccccc3nn1-2)c1ccccc1 | nt | nt | nt | nt | -7
CC(N)c1ccc(Cl)cc1Cl (stereo not drawn) | -1 | 11 | -4 | 1 | 4
COc1ccccc1/C=N/NC(=O)c1cccc2ccccc12 | 2 | nt | nt | nt | -14
FC(F)(F)c1cc(Cl)c2nc(-c3ccccc3)cn2c1 | 5 | 8 | 41 | 0.6 | 51*
CC1(C)O[C@@H]2[C@H](O1)[C@@H](CO)O[C@H]2n1cnc2c(=O)[nH]cnc21 | nt | nt | nt | nt | -2
Cc1ccc2nc(NC(=S)NC(=O)c3ccc(OC(C)C)cc3)sc2c1 | nt | nt | nt | nt | 35
O=C(Nc1sc2c(c1C(=O)O)CCCCC2)c1cccs1 | 2 | 49 | 84* | 0.2 | 22
O=[N+]([O-])c1ccc(O)c(/C=N/NC2=NS(=O)(=O)c3ccccc32)c1 | 3 | 22 | 69* | 0.3 | 3
CC1=C(C(=O)N2CCCCCC2)CC(CC(=O)NC2CCCC2)C(=O)N1CCC1=CCCCC1 (stereo not drawn) | nt | nt | nt | nt | 4
COc1cccc2c1C(=O)C=C(C)C2=O | 15 | 27 | -4 | 1 | -6
O=C1c2ccccc2NC(c2ccccc2Cl)N1N=C1CCCCCC1 (stereo not drawn) | -3 | 12 | 43 | 0.6 | -7
CCOCCc1nn2c(=O)cc(CSCC(=O)Nc3ccccc3)nc2s1 | -2 | nt | nt | nt | 0
CN1CC(c2ccccc2)C2(SC(=S)N(Cc3ccco3)C2=O)C12C(=O)Nc1ccccc12 (stereo not drawn) | 2 | 18 | -2 | 1 | 50*
O=C(CN(C1CCCCC1)S(=O)(=O)c1ccc(F)cc1)NCC1CCCO1 (stereo not drawn) | nt | nt | nt | nt | 94*
O=C(CSc1nc(=O)n(CCCN2CCOCC2)c2c1CCCC2)Nc1ccc(Cl)cc1 | nt | nt | nt | nt | 10
Cc1ccc2nc(/C=C/c3cccc(F)c3)ccc2c1 | -3 | 23 | 52* | 0.5 | 25
CCOc1ccc(NC(=O)CN2C(=O)COc3ccccc32)cc1 | -1 | nt | nt | nt | -7
CCN(CC)c1ccc(N=Nc2nn(C)c(C)c2[N+](=O)[O-])cc1 | 0 | 42 | 76* | 0.2 | 63*
Cc1nnsc1C(=O)N/N=C/c1ccccc1 | -3 | 12 | 2 | 1 | -3
SMILES | HSP90 refold inh | PPC-1+TRAIL kill | FLuc inh counter | FLuc act counter | TRAIL sens C8
COc1cc(/C=N/Nc2nc3ccccc3[nH]2)cc(OC)c1O | 3 | 9 | 61* | 0.4 | 4
COC1=CC(=O)c2nc(Cl)ccc2C1=O | nt | nt | nt | nt | 95*
Cc1cc(C(F)(F)F)nc(-n2cc(-c3cccc(N)c3)nn2)n1 | -1 | 18 | -6 | 1.1 | -23
COC(=O)C1=CO[C@@H](O[C@@H]2O[C@H](CO)[C@@H](O)[C@H](O)[C@H]2O)C2C1C=C[C@@]2(O)CO (stereo partly drawn) | nt | nt | nt | nt | -5
COc1ccc(NC(=O)C2CCCO2)cc1 (stereo not drawn) | 4 | 28 | -1 | 1 | 13
Cc1ccc(CN=c2c([N+](=O)[O-])nn(-c3cccc(C)c3)n2O)cc1 | -1 | 16 | -6 | 1.1 | 49*

Screening results as filed in PubChem.
